Source: the EternaBench riboswitch data

Tested on: MS2 coat protein
Assay: apparent Kd, MS2 coat protein; higher = weaker binding; RNA-MaP array; FMN 200 µM where present
Method in brief: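 Green signal was scaled to red-channel RNA signal and control-cluster median Fmax, and the apparent Kd was taken as the median of filtered per-cluster binding-curve fits. The binding series used SNAP-549-labelled MS2 coat protein from 0.7 or 1.5 nM, doubling to 3 µM, on designs transcribed by stalled E. coli RNA polymerase on Illumina sequencing-chip clusters. Each series ran without and then with constant ligand in 100 mM Tris-HCl pH 7.5, 80 mM KCl, 4 mM MgCl2, BSA, DTT, yeast tRNA and Tween-20.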

[1] = designed as: ON switch for flavin mononucleotide, no ligand
[2] = ligand present: flavin mononucleotide, designed as: ON switch for flavin mononucleotide
[3] = designed as: OFF switch for flavin mononucleotide, no ligand
[4] = ligand present: flavin mononucleotide, designed as: OFF switch for flavin mononucleotide

Sequence | apparent Kd [1] [nM] | apparent Kd [2] [nM] | apparent Kd [3] [nM] | apparent Kd [4] [nM]
GCUGUCGCAUGAGGAUAUGGACAGCUUUGCUGUCCAGAAGGCAUGUCGAUAGACAUGAGGAUCACCCAUGUAGUAAAGACAGCA | 588 | 64.6 |  | 
GCUGCAAAGUAAGGAUAUGCCUAGGAAACCUAGGCAGAAGGUACAUGAGGAUCACCCAUGUUAACGCAAAGCGAAUAAAGCAGC |  |  | 18.1 | 24.1
CUGUUCACCAGUGGGCGACCACAUGAGGAUCACCCAUGUAGGGAGGAUAUGCCCGCGCAGCUGUAGCAGAAGGCCCUGCAAAUC |  |  | 21.2 | 125
AGCUGUGGCAGAGGAUAUACCUCAAUAAUCCAUUGCAAAUAGCGAUGGACAUGAGGAUCACCCAUGUAGAAGGCUGUCUCAGCA |  |  | 323 | 733
CAGCGAUAGCUAAAGUAUCUAUCAGAGGAUAUUUAUGAAACAUGAGGAUCACCCAUGUGACACUGGGAGAAGGCUGAUAGAUAG | 10.1 | 5.25 |  | 
AAUCUGUGAGGAUAUGGUGAGUAGUGCCUGAGCGCUGCUCACCAGAAGGCACAUGAGGAUCACCCAUGUAUGAC |  |  | 34.2 | 153
ACAUGAGGAUCACCCAUGUAGAGUGAAGAAGGUAGAUACUUAUGACUCUCCCAUGUACAUAGGACUGAGGAUAUUCUAAUAAUU | 23.4 | 18.9 |  | 
UGGGUAAAUGUAGGAUAUCCAUAUUAAUAAUAUGGAGAAGGACAUGAGGAUCACCCAUGUACAGGGAAUUACCCAUUUCCUCUC |  |  | 80.1 | 287
UUUUAACAUGAGGAUCACCCAUGUCGUUCAAAUCAAGGAUAUCAAGCGUGUGCACACGCCUGAGAAGGUGAAGCUC | 55.8 | 98.9 |  | 
GUACUGUAGUGAGGAUAUACGAGAACGAUAGUUCGGCGAUCCAAUUAUACAUGAGGAUCACCCAUGUAGAAGGCACUUCAGUAC |  |  | 10.8 | 30.6
GAUCAACAUGAGGAUCACCCAUGUGAGGAUAUGAUACUAUGUACUUCGGUACAUAGUAUCAGAAGGCAUGUAAA |  |  | 50.1 | 42.5
AGUAGAUCAGGAUAUACAUGAAAGAUCAAAAUGUCCAAUCUACAUGAGGAUCACCCAUGUAGAAGGGAUCUACA |  |  | 17.1 | 23
UUAAAUCAUGUAGGAUAUGCAUGGCGAAGCUACGCAGAAGGACAUGAGGAUCACCCAUGUUAUAGCUACCCAGAACGGUGGCAA |  |  | 75.5 | 267
CACCGGCCCUAUGUGUUCUAGACAUGAGGAUCACCCAUGUAUAGAAGGGUCUUCGCGAAACGCAGACAGGAUAUGUACAGGAGU |  |  | 6.31 | 9.26
GCCGGGUAGGCAGGAUAUCCUCGCGCAAACACAUGAGGAUCACCCAUGUACACAAAACGUGAUAUGGAGAAGGGCUGACCCGCA | 33.9 | 5.84 |  | 
UGUGUGUGGCAGGAUAUGCAGGUAGUAGGACGGGUAGAAGGGUCUACAUGAGGAUCACCCAUGUGGCCGGUUGG |  |  | 16.8 | 18.1
UGCAUGGUAGGAUAUACGGAGCAUUAGGGUUUGUUAUGUGGACAUGAGGAUCACCCAUGUAGAAGGGCCGUGCU |  |  | 37.3 | 57.1
GGAUGACAAAGUCAUCCAAUUCGAACAUGAGGAUCACCCAUGUAGGAUAUGGUACUCAAAGAGUACCAGAAGGACAUGUGCUUU |  |  | 38.1 | 145
ACACAGCAAGGAUAUACAUGAGGAUCACCCAUGUGGUGGCCGUUACGGUAGGACUAGUGUAGAAGGUGCAGUGG |  |  | 519 | 177
ACCUCACAUGAGGAUCACCCAUGUCAGGAUAUUCAAACAGGCGGAACUCCGCCUUCUCGAAGAAGGGACAUUAA |  |  | 16.2 | 72.4
GUACUGUAGUGAGGAUAUACGAGAUCGAUAGAUCGGCGAUCCAUAUAUACAUGAGGAUCACCCAUGUAGAAGGCACUUCAGUAC |  |  | 7.02 | 93.4
UGUCGGAGCAGAGGAUAUUACAUGAGGAUCACCCAUGUAUGAUCCAAUAGCUGGAAACAGCAAUGUAAGAAGGCUGCUCCGACA |  |  | 291 | 8.48
AACUAAGUAUUAAUGGUGUCUGACAGAAGGCAAUAGAAUGAGACCGACAUGAGGAUCACCCAUGUUGAGGAUAUGUCUUGCUAC |  |  | 6.44 | 6.73
GUGGUCAGACAUGAGGAUCACCCAUGUGGAAUAAAUAACACACAGGAUAUGUAAUAUAGGAUAUAACAGAAGGGUGGAUUGGUG | 318 | 168 |  | 
ACCAGGGAUUCAGGAUAUAUUAGCCGAGGCCGCGUAGAAGGGAAAUCCUGACAUGAGGAUCACCCAUGUCGACCCGCCUUCCAC | 22.8 | 24.2 |  | 
GAGAAGAGUAUAGGAUAUUAAGAAACAUGAGGAUCACCCAUGUAGUGAGUGUGAGAAGGGUAGGAGGUGGUAGGAGGAUCCAGG | 22.3 | 16.4 |  | 
ACAAAAUUGAUCCAAUUUACCAACAUGAGGAUCACCCAUGUGCAGGAUAUGCUAAAGAUGAAUAAGCAGAAGGGCAAAUACAUA |  |  | 239 | 708
AAAAAACAUGAGGAUCACCCAUGUCGAAAGACAUGAGGAUAUGUACAGACUUCGGUCUGUACAGAAGGCAUGUCUU | 37.3 | 15.2 |  | 

Sequence | apparent Kd [1] [nM] | apparent Kd [2] [nM] | apparent Kd [3] [nM] | apparent Kd [4] [nM]
ACCUUACAUGAGGAUCACCCAUGUUAGGAUAUCUCGCUUGCGCAAUCACAGCACAAGCAGAGAAGGGACGCGGG |  |  | 28.1 | 32.5
GGGUACAUCGGAGGAUAUCAUGUAAAUACAUGAGGAUCACCCAUGUCGAUGGAGACAUCGGAGAUUGAGAAGGCCGAUGAACCG | 165 | 8.52 |  | 
UACUUGUUAGGAUAUCUUACAUUUGCAUCAUAGCAACCAUUGGAGAAGGGACAUGAGGAUCACCCAUGUUUGGU |  |  | 42.3 | 43.8
UGUGUUAUUGGAGGAUAUCGAUAUCAAACAUGAGGAUCACCCAUGUUGAGGAUCACACAUGUACAUGAGAAGGCCGACGUAGUG | 13.3 | 14.5 |  | 
GAGCUGCAGACAGGAUAUGAGACCGCCACGGUCUCAGAAGGGUCAUGUUCUACAUGAGGAUCACCCAUGUCGGACAGCUCGAAG | 140 | 11.8 |  | 
AUCAGCUCGUCAGGAUAUACGUCACUGCGUCAGCUGUGUGGUAAGAUCACAUGAGGAUCACCCAUGUAGAAGGGACGAGCUGAU |  |  | 15.3 | 295
CGGGAGAGAGGAUAUGGUGGACAUCACAUGAGGAUCACCCAUGUCUCGAGUGCUCCGUCACCAGAAGGCUCCGUUU |  |  | 109 | 78.7
CGUGUCAUCGAGAAGGCCUCAACAUGAGGAUCACCCAUGUUGUAAUAUGGGAGGAUAUCGAUGAUACAGCUACGUUUCGUAGCA | 21.1 | 6.03 |  | 
CUAUAUAUAUGAGGAUAUCUAUAUCCAACAUGAGGAUCACCCAUGUUGAGGAUCACCCAUGUAAAGGAGAAGGCAUAUAUAUAG | 43.2 | 14.9 |  | 
CAGUACUGAGGAUAUACAUGAGGAUCACCCAUGUGUUCCAGCUAGGAAACUAGCAAUAGUAGAAGGCAGUACUG |  |  | 20.1 | 315
UUGGACGUCGUAGGAAAUGUAGGAUAUUCCUACAUGAGGAUCACCCAUGUUGACAUGGAAGAAGGACAGAAGGACGAUGUCCAU | 517 | 11 |  | 
AUCUCAGGACGAGGAUAUCAAUACAUGAGGAUCACCCAUGUAUGAUUACUGUGAUCCUUCAAGGCUGAGAAGGCGUCCCAAAUG |  |  | 12.2 | 27
UUUUAUAAUACCUCAUGUACAUGAGGAUCACCCAUGUUAACUAAGGAUAUAUAUAAAUUAAUAAUGUAGAAGGUAGUAAUAUUU |  |  | 16.5 | 14.3
UUUGGUUUGCGAGGAUAUGCUUUUAGUAAGUUAGCAGAAGGCGCGUUACAUAGAACCUCUUGUUACAUGAGGAUCACCCAUGUU |  |  | 88.2 | 95
GCACCAAGAGGAUAUACCGAGGUCAUCUACUUUGCAUAGCGACAUGAGGAUCACCCAUGUAGAAGGUUUGUCGU |  |  | 95.4 | 80.6
AAAGUGCCGACGAAGGAUAUAGCGGGUGAGACAUGAGGAUCACCCAUGUAUGCAGAACUCAUCCUCUAGAAGGUUGAGACGGCUA | 113 | 177 |  | 
CCAUGCAUAGCGAUAUGAUCGAGAGAUCAUGUCGCUAAAUUUAGAAGGACAUGAGGAUCACCCAUGUAGGAUAUGGGAGCAUGC | 58.4 | 17.8 |  | 
AAUAUGAGCUGGAAUAACCUCAAAACAUGAGGAUCACCCAUGUAGGAUAUCAGCACGAUAAGUGCUGAGAAGGACAACCAGCUC |  |  | 13.9 | 18.1
AGACCGCUACGCCGGUUUCACGCACAGGAUAUGCGGUUACAUGAGGAUCACCCAUGUGGCCAUGUGCAGAAGGGUGGUUCGUGC | 21.2 | 14.9 |  | 
AUCAGCUCGUCAGGAUAUACAUUACUGCUUCGGCAGUGUAUUAAGAUCACAUGAGGAUCACCCAUGUAGAAGGGACGAGCUGAU |  |  | 23.2 | 124
UGCCCUCUUAAGGAUAUAUUGGACGAGCGACCAAUAGAAGGUGGGACAUGAGGAUCACCCAUGUGCAGACAUCC |  |  | 23.2 | 22.7
GCGUCCCGCAGAGGAUAUGUUGUUCCGCCUACAUGAGGAUCACCCAUGUCAAAGGGCUGAUCCCGACAGAAGGCUGAAGGAUAC | 130 | 138 |  | 
GUUUAGUGAGGAUAUGUGGCGUGGAUCGAGCGCGGUCUGCUACAGAAGGCACAUGAGGAUCACCCAUGUUUCUC |  |  | 166 | 329
UAGAAGUCAGGAUAUCCAUGGCGGCACUUGCGUGGUGGCGUGGAGAAGGGACAUGAGGAUCACCCAUGUAAAGG |  |  | 148 | 174
GACGAAUAGCUAGGAUAUCGUAAAUCAUUGGUAGUCUCUAUUCACAUGAGGAUCACCCAUGUAAUCGAGAAGGAGCACUCGUUC |  |  | 80.4 | 240
GACCUAUAGGUAGGAUAUCAUUGCGAUUAGCUAUGAGAAGGACCACAUGAGGAUCACCCAUGUCCUCUAAUUAGCCAUUUGGUC |  |  | 380 | 1040
ACAGCGUGAGGAUAUACAUGAGGAUCACCCAUGUGUGGCAGGUUAUCCUGUCAUGAGUGUAGAAGGCACGCUGU |  |  | 30 | 90.7
